Measured values from article PMC2764440 (Nucleic Acids Research, 2009).

How the values were obtained:
MCEC [1] = test: Inhibitor studies: uptake of F complexes; type: cell-based; conditions: Mus musculus, read-out: reduction (inhibition) of uptake of F complexes
Outline: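 Mouse corneal endothelial cells (MCEC; DMEM, 10% FBS, full serum) were seeded at 2.2 × 10^5/well one day before. Complexes of test peptide with Cy5-labelled luciferase plasmid were formed in 10 mM phosphate buffer pH 7.0, added with inhibitor at non-toxic working levels, and incubated 3 h at 37°C. Cells were washed, trypsinised and read by flow cytometry (mean fluorescence, 10 000 gated cells), relative to vehicle (DMSO or water) = 100%.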

MCEC [2] = test: Inhibitor studies: luciferase gene expression mediated by F complexes; type: cell-based, mouse
CD4+ T-cells = test: T-cell proliferation assay; type: cell-based, mouse; conditions: 1-MT 0.75 mM
Outline: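 CD4+ responder T cells from C3H mouse spleens (10^5/well, anti-CD3/CD28 bead-stimulated) were co-cultured 3 days with 5 × 10^4 mitomycin C-treated (40 µg/ml, 30 min) MCEC. The MCEC were untransfected or transfected with test peptide carrying IDO or GFP plasmid, with or without 0.75 mM final 1-methyl-dl-tryptophan. [3H]thymidine (1 µCi/well) was added and incorporation was counted 16 h later.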

Structure (SMILES): CCN(c1nc(N)c(C(=O)NC(=N)N)nc1Cl)C(C)C [EIPA, 5-(N-ethyl-N-isopropyl)amiloride]
- inhibition at 25 µg/mL (MCEC [1]): 32.9%

Structure (SMILES): C=C1[C@@H](C)[C@H]2[C@H](Cc3ccccc3)NC(=O)[C@]23[C@H](OC(C)=O)/C=C/[C@@](C)(O)C(=O)[C@@H](C)C/C=C/[C@H]3[C@@H]1O [cytochalasin, cytochalasin D]
- inhibition at 5 µg/mL (MCEC [1]): 58.5%

Structure (SMILES): COC(=O)Nc1nc2ccc(C(=O)c3cccs3)cc2[nH]1 [nocodazole]
- inhibition at 4.5 µg/mL (MCEC [1]): 58.2%
- increase of gene expression mediated by F complexes (MCEC [2]; nocodazole 4.5 µg/ml, N/P 20, luciferase 72 h later, relative to vehicle control): 2.35 times

Structure (SMILES): Cn1cc(CC(N)C(=O)O)c2ccccc21 (racemic) [1-MT, 1-methyl-DL-tryptophan]
- effect on the inhibition of T-cell proliferation by IDO-transfected MCEC (CD4+ T-cells): reversed

Structure (SMILES): CCCCC[C@@H](O)[C@H]1C(=O)O[C@H](C)[C@@H](O)/C=C/C=C/C=C/C=C/C=C(\C)[C@@H](O)C[C@H](O)C[C@H](O)C[C@H](O)C[C@H](O)C[C@H](O)C[C@@H]1O [Filipin, filipin III]
- inhibition at 1 µg/mL (MCEC [1]): 48.6%

Structure (SMILES): O=C(N/N=C/c1ccc(O)c(O)c1)c1cc2ccccc2cc1O [dynasore]
- inhibition at 6.8 µg/mL (MCEC [1]): 64.7%
- toxicity during the longer incubation period used for gene expression assays (MCEC [2]; dynasore 6.8 µg/ml, MCEC): pronounced toxicity
